Reference: ChEMBL document CHEMBL3758120, “Synthesis and Mechanism Studies of 1,3-Benzoazolyl Substituted Pyrrolo[2,3-b]pyrazine Derivatives as Nonintercalative Topoisomerase II Catalytic Inhibitors” (J Med Chem, 2016)
Calls of active or inactive are those of the source. The rule behind the calls is not given here.

Columns and labels:
[1] = biological target: T1, DNA topoisomerase 2-alpha (Homo sapiens, UniProt P11388); experiment: Inhibition of purified human topoisomerase 2-mediated relaxation of supercoiled pBR322 DNA at 20 uM incubated for 30 mins by agarose gel electrophoresis
How it was run: (§1)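 Reactions contained 0.2 μg supercoiled pBR322 in 50 mM Tris-HCl pH 8.0, 150 mM NaCl, 10 mM MgCl2, 0.5 mM DTT, 30 μg/ml BSA, normally 2 mM ATP (1, 2 or 4 mM in ATP-competition runs). Started with 1 U human Topo II, 30 min at 37 °C, stopped with sarcosyl buffer, run on 1% agarose 1.5 h at 75 V, gel-stained and imaged under UV.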

[2] = test system: HeLa; experiment: Antiproliferative activity against human HeLa cells after 48 hrs by MTT assay; assay type: functional, cell-based
How it was run: (§2)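 Cells seeded at 5000 per well and left overnight, then exposed to increasing concentrations (0-50 μM) for 48 h. […] HL-60/MX2 is a mitoxantrone-selected HL-60 derivative with reduced Topo IIα/β.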

[3] = Antiproliferative activity against human MDA-MB-201 cells after 48 hrs by MTT assay; assay type: functional, cell-based; how it was run: as §2
[4] = test system: A549; experiment: Antiproliferative activity against human A549 cells after 48 hrs by MTT assay; assay type: functional, cell-based; details: A549, 48 h; how it was run: as §2
[5] = test system: K562; experiment: Antiproliferative activity against human K562 cells after 48 hrs by MTT assay; assay type: functional, cell-based; details: K562, 48 h; how it was run: as §2
[6] = test system: Raji; experiment: Antiproliferative activity against human Raji cells after 48 hrs by MTT assay; assay type: functional, cell-based; how it was run: as §2
[7] = Antiproliferative activity against human HL60 cells after 48 hrs by MTT assay; assay type: functional, cell-based; details: HL-60, 48 h; how it was run: as §2
[8] = Antiproliferative activity against human HL60/MX2 cells after 48 hrs by MTT assay; assay type: functional, cell-based; details: HL60/MX2, 48 h; how it was run: as §2
[9] = test system: HL-60; experiment: Resistance index, ratio of IC50 for human HL60/MX2 cells to IC50 for HL60 cells; assay type: functional
How it was run: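 Resistance index calculated as MTT-derived IC50 (48 h exposure, 0-50 μM, A570 readout) in HL-60/MX2 divided by IC50 in parental HL-60.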

[10] = test system: HEK293; experiment: Cytotoxicity against HEK293 cells after 48 hrs by MTT assay; assay type: cell-based; details: Homo sapiens, HEK293, 48 h
[11] = biological target: T2, DNA topoisomerase 1 (Homo sapiens) (UniProt P11387); experiment: Inhibition of recombinant human topoisomerase 1-mediated relaxation of supercoiled pBR322 DNA at 50 uM incubated for 30 mins by agarose gel electrophoresis
T2 sequence (whole entry): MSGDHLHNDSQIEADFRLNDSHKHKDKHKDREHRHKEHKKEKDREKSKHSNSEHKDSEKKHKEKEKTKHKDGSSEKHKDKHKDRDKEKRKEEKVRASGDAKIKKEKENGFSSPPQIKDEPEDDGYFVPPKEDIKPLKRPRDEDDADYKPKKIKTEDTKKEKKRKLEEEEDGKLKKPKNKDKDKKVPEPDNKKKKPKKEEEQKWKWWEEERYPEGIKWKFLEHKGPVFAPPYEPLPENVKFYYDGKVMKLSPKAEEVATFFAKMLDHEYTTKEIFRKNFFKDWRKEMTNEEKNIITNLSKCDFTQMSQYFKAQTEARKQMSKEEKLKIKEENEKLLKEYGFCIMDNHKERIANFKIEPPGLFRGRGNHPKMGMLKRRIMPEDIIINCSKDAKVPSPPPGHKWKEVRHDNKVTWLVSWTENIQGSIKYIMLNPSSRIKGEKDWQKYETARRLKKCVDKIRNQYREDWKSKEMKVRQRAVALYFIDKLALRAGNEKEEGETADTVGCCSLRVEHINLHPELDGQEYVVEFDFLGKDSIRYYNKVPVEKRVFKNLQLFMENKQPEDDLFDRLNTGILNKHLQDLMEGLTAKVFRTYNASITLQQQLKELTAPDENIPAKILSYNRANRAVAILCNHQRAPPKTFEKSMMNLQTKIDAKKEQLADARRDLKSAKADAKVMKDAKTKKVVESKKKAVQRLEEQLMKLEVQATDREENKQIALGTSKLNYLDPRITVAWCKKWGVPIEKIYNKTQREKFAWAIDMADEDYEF
How it was run: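 Supercoiled pBR322 relaxed by Topo I with compound, incubated 30 min at 37 °C, stopped with 1% SDS dye, run on 1% agarose 1 h at 90 V in TAE, stained and imaged under UV; camptothecin as reference.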

[12] = biological target: T1, DNA topoisomerase 2-alpha; experiment: Inhibition of purified human topoisomerase 2-mediated relaxation of supercoiled pBR322 DNA at 50 uM incubated for 30 mins by agarose gel electrophoresis; how it was run: as §1

T1 sequence (P11388 whole entry): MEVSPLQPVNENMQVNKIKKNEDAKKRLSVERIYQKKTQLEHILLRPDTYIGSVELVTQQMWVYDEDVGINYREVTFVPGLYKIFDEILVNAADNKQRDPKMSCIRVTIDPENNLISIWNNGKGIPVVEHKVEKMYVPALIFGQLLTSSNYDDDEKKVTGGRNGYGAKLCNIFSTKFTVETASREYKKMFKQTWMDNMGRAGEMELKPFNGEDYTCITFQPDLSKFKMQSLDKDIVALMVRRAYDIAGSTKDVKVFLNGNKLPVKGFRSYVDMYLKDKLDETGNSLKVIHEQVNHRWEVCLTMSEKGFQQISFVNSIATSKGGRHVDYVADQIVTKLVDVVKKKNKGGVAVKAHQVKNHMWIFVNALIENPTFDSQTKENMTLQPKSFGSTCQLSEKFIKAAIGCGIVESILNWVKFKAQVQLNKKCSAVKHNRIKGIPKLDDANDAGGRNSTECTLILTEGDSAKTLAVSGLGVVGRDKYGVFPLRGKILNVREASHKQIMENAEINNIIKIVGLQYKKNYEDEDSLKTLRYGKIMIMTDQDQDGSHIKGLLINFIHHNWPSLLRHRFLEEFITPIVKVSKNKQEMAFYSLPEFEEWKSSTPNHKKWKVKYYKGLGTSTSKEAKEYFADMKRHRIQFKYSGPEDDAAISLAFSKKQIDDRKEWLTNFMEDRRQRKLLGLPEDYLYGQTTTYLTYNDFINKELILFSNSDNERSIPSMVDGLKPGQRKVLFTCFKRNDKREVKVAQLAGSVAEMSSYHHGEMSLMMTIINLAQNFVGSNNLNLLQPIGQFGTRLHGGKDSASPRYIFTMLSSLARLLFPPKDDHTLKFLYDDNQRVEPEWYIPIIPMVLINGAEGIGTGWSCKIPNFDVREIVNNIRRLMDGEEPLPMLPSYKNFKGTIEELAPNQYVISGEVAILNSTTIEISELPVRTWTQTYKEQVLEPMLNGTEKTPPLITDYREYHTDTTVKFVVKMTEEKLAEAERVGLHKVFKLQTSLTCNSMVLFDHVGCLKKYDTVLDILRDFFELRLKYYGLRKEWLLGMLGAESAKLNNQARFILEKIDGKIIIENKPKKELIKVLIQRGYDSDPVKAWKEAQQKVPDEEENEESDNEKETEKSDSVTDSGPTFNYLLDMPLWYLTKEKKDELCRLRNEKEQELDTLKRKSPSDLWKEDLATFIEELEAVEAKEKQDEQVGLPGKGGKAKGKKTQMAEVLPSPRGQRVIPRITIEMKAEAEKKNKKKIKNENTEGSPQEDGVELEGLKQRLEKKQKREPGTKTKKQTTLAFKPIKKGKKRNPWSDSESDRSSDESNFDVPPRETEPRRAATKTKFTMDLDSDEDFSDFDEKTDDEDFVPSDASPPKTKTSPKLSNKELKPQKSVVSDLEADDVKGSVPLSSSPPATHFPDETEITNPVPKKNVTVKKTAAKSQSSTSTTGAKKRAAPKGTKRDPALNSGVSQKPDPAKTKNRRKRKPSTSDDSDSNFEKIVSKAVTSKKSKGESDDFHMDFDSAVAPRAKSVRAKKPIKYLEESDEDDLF

Row | SMILES | inhibition [1] | IC50 [2] [µM] | IC50 [3] [µM] | IC50 [4] [µM] | IC50 [5] [nM] | IC50 [6] [nM] | IC50 [7] [nM] | IC50 [8] [nM] | Ratio IC50 [9] | IC50 [10] [µM] | inhibition [11] | inhibition [12]
1 | CN(C)CCCn1c(N)c(-c2nc3ccccc3s2)c2nc(C#N)c(C#N)nc21 | Active | 0.72 | 2.93 | 8.87 | 1800 | 2990 | 510 | 1310 | 2.5 | 4.29 |  | 
2 | CN(C)CCCCn1c(N)c(-c2nc3ccccc3s2)c2nc(C#N)c(C#N)nc21 | Active | 18.7 | 2.74 | 35.8 | 1330 | 10100 | 830 | 2140 | 2.6 | 5.31 |  | 
3 | CCN(CC)CCCn1c(N)c(-c2nc3ccccc3[nH]2)c2nc(C#N)c(C#N)nc21 | Active | 3.15 | 28.9 | 25.3 | 1800 | 1870 | 730 | 1820 | 2.5 | 7.87 | inactive | 
4 | CN(C)CCn1c(N)c(-c2nc3ccccc3[nH]2)c2nc(C#N)c(C#N)nc21 |  | 8.88 | 43.5 | > 50 | 6340 | 8320 | 2220 | 3780 | 1.7 | 9.73 | inactive | inactive
5 | N#Cc1nc2c(-c3nc4ccccc4[nH]3)c(N)n(CCCN3CCCCC3)c2nc1C#N |  | 6.68 | 6.23 | 6.11 | 3460 | 3380 | 1680 | 1010 | 0.6 | 6.72 | inactive | inactive
6 | CN(C)CCCn1c(N)c(-c2nc3ccccc3[nH]2)c2nc(C#N)c(C#N)nc21 | Active | 25.9 | 1.82 | 10.4 | 1730 | 1230 | 870 | 2390 | 2.7 | 8.36 | inactive | 
7 | CCN(CC)CCCCn1c(-c2c(N)n(C)c3nc(C#N)c(C#N)nc23)nc2ccccc21 | Active | 11.8 | 6.95 | 13.1 | 3180 | 600 | 2860 | 3920 | 1.3 | 8.82 |  | 
8 | CN(C)CCCn1c(N)c(-c2nc3ccccc3n2C)c2nc(C#N)c(C#N)nc21 | Active | 4.32 | 3.67 | 11.7 | 3560 | 940 | 2120 | 11300 | 5.3 | 8.41 |  | 
9 | CCN(CC)CCCCn1c(N)c(-c2nc3ccccc3o2)c2nc(C#N)c(C#N)nc21 | Active | 6.42 | 2.71 | 9.39 | 1980 | 2610 | 450 | 1720 | 3.8 | 3.96 |  | 
10 | CN(C)CCCCn1c(-c2c(N)n(C)c3nc(C#N)c(C#N)nc23)nc2ccccc21 | Active | 10.1 | 6.48 | 11.2 | 11300 | 1070 | 2270 | 2810 | 1.2 | 7.13 |  | 
11 | CN1CCN(CCn2c(N)c(-c3nc4ccccc4[nH]3)c3nc(C#N)c(C#N)nc32)CC1 |  | > 50 | 9.11 | 40.5 | 6550 | > 50000 | 4300 | 6490 | 1.5 | 10.9 | inactive | 
12 | CN1CCN(CCCn2c(N)c(-c3nc4ccccc4[nH]3)c3nc(C#N)c(C#N)nc32)CC1 |  | 15.6 | 4.52 | 5.75 | 1260 | 2620 | 750 | 3320 | 4.4 | 6.26 | inactive | inactive
13 | CN(C)CCCCn1c(N)c(-c2nc3ccccc3n2C)c2nc(C#N)c(C#N)nc21 | Active | 0.46 | 1.79 | 6.15 | 1450 | 320 | 740 | 2580 | 3.5 | 3.87 |  | 
14 | CN(C)CCCn1c(N)c(-c2nc3ccccc3o2)c2nc(C#N)c(C#N)nc21 | Active | 11.2 | 5.64 | 7.17 | 5900 | 1940 | 390 | 1310 | 3.3 | 5.88 |  | 
15 | CCN(CC)CCCn1c(N)c(-c2nc3ccccc3n2C)c2nc(C#N)c(C#N)nc21 | Active | 12.4 | 6.75 | 10.7 | 3270 | 2220 | 2810 | 4470 | 1.6 | 7.24 |  | 
16 | CCN(CC)CCn1c(N)c(-c2nc3ccccc3[nH]2)c2nc(C#N)c(C#N)nc21 |  | 11.6 | 25.4 | > 50 | 2490 | 8950 | 1880 | 7150 | 3.8 | 12.2 | inactive | inactive
17 | N#Cc1nc2c(-c3nc4ccccc4[nH]3)c(N)n(CCN3CCOCC3)c2nc1C#N |  | > 50 | > 50 | > 50 | > 50000 | 2880 | 9040 | > 50000 |  | 22.3 | inactive | inactive
18 | CCn1c(N)c(-c2nc3ccccc3[nH]2)c2nc(C#N)c(C#N)nc21 |  | > 50 | > 50 | > 50 | > 50000 | > 50000 | > 50000 | > 50000 |  | > 50 | inactive | inactive
19 | CCN(CC)CCCCn1c(N)c(-c2nc3ccccc3n2C)c2nc(C#N)c(C#N)nc21 | Active | 1.61 | 2.89 | 1.72 | 1010 | 920 | 700 | 1730 | 2.5 | 3.16 |  | 
20 | CN(C)CCCCn1c(N)c(-c2nc3ccccc3o2)c2nc(C#N)c(C#N)nc21 | Active | 1.95 | 6.13 | 5.47 | 1380 | 9200 | 640 | 960 | 1.5 | 6.24 |  | 
